The values below come from ChEMBL document CHEMBL2331331 (J Med Chem, 2013).

The target in test [1] is Vascular endothelial growth factor receptor 2 (Danio rerio, UniProt Q5GIT4). As to the kind of experiment: Inhibition of VEGFR2 in transgenic zebrafish embryo assessed as inhibition of intersegmental vessels formation measured 33 hrs post fertilization by fluorescence microscopic analysis. Put shortly: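 FLK-1:EGFP transgenic zebrafish embryos, 10 per well, exposed at 28.5 °C from 15 to 31 hpf to compound in fish water at 1.25, 2.5 or 5 μM (diluted from a 10 mmol/L DMSO stock); 0.3% DMSO as vehicle control. Embryos were imaged at 33 hpf, and ISVs above the yolk extension were scored for length. n = 11, mean ± SD, ANOVA.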

Another test deals with HeLa. As to the kind of experiment: Cytotoxicity against human HeLa cells assessed as growth inhibition after 72 hrs by MTT assay. The test is classed as functional, cell-based. Put shortly:
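MTT viability assay with serial inhibitor dilutions for 72 h at 37 °C, then MTT for 2–4 h and OD read at 570 nm. Leukemia lines were seeded at (1–4) × 10⁴ cells/well and lysed with 20% acidified SDS. Adherent lines were seeded at (2–5) × 10³ cells/well, dosed after 24 h and dissolved in DMSO. Triplicate; mean ± SD.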
For orientation: Tetrazolium dyes change colour on reduction, which living cells bring about.

Test [2] concerns the target Receptor-type tyrosine-protein kinase FLT3 (Homo sapiens, UniProt P36888, ITD). Briefly: Binding affinity to FLT3-ITD mutant (unknown origin).
Test [3] addresses T1, Receptor-type tyrosine-protein kinase FLT3 (Homo sapiens, UniProt P36888).
T1 sequence (P36888 whole entry): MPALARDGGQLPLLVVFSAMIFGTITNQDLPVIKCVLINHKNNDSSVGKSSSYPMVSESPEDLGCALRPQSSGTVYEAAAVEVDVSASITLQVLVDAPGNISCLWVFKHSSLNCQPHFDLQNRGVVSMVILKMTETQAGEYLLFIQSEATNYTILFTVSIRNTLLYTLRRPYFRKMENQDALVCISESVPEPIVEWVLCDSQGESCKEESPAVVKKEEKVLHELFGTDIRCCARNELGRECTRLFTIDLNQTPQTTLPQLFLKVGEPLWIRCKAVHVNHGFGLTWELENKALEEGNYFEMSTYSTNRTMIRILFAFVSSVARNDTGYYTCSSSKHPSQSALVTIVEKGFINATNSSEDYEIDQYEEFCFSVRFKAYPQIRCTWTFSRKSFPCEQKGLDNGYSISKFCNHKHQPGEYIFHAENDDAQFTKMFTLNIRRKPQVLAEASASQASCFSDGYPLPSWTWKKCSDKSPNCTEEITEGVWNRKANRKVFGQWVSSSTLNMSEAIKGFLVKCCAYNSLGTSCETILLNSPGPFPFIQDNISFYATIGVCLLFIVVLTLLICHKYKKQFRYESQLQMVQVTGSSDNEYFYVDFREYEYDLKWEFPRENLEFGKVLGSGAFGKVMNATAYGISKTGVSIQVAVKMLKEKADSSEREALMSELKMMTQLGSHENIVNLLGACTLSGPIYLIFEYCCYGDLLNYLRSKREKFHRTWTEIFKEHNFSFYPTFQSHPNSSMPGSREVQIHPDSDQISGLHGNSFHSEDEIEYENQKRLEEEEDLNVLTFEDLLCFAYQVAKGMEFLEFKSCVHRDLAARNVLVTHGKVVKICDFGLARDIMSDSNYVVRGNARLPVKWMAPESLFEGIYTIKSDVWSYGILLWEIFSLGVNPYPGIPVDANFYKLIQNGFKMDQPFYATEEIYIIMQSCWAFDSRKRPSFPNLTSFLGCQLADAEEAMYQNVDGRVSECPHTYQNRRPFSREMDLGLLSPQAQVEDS
Briefly: Inhibition of FLT3 (unknown origin).

Test [4] concerns the target Vascular endothelial growth factor receptor 2 (Homo sapiens, UniProt P35968). Briefly: Inhibition of VEGFR2 (unknown origin).

Sequence of Vascular endothelial growth factor receptor 2 (Danio rerio, UniProt Q5GIT4) (Q5GIT4 whole entry): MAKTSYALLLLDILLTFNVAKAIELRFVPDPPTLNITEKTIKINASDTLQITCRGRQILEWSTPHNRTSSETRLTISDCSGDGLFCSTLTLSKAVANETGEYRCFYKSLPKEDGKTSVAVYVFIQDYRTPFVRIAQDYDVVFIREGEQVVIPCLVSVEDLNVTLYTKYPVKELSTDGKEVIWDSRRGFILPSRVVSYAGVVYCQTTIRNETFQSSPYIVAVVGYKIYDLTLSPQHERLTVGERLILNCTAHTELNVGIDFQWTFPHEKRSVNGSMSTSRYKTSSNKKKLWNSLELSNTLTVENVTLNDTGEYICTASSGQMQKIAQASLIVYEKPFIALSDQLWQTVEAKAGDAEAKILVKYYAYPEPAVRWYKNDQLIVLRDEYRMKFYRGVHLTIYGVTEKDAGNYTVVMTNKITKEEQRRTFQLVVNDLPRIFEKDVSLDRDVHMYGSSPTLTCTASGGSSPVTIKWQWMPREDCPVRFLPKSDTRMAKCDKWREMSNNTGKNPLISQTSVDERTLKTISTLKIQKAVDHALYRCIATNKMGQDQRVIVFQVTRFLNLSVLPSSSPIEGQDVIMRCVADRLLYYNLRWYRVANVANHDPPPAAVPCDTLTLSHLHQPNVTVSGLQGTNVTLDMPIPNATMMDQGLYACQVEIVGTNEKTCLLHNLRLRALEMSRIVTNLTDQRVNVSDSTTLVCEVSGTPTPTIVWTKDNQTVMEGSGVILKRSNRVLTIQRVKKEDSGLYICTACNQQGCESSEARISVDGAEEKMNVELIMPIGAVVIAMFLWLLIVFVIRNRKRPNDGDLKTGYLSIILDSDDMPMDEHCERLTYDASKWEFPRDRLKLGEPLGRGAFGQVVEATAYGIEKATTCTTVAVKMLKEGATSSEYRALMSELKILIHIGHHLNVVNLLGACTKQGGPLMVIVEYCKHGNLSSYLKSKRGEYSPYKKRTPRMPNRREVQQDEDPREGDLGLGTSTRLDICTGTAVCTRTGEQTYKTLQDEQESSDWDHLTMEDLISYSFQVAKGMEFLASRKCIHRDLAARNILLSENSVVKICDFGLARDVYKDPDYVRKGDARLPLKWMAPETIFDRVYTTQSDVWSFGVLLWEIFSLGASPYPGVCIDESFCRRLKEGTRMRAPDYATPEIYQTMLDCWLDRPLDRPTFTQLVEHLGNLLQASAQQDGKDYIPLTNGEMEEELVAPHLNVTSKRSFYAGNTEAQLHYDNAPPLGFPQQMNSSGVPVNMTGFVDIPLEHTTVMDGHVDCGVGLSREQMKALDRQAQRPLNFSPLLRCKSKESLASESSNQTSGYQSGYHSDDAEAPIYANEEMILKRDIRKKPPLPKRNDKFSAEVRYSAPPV
Sequence of Vascular endothelial growth factor receptor 2 (Homo sapiens, UniProt P35968) (P35968 whole entry): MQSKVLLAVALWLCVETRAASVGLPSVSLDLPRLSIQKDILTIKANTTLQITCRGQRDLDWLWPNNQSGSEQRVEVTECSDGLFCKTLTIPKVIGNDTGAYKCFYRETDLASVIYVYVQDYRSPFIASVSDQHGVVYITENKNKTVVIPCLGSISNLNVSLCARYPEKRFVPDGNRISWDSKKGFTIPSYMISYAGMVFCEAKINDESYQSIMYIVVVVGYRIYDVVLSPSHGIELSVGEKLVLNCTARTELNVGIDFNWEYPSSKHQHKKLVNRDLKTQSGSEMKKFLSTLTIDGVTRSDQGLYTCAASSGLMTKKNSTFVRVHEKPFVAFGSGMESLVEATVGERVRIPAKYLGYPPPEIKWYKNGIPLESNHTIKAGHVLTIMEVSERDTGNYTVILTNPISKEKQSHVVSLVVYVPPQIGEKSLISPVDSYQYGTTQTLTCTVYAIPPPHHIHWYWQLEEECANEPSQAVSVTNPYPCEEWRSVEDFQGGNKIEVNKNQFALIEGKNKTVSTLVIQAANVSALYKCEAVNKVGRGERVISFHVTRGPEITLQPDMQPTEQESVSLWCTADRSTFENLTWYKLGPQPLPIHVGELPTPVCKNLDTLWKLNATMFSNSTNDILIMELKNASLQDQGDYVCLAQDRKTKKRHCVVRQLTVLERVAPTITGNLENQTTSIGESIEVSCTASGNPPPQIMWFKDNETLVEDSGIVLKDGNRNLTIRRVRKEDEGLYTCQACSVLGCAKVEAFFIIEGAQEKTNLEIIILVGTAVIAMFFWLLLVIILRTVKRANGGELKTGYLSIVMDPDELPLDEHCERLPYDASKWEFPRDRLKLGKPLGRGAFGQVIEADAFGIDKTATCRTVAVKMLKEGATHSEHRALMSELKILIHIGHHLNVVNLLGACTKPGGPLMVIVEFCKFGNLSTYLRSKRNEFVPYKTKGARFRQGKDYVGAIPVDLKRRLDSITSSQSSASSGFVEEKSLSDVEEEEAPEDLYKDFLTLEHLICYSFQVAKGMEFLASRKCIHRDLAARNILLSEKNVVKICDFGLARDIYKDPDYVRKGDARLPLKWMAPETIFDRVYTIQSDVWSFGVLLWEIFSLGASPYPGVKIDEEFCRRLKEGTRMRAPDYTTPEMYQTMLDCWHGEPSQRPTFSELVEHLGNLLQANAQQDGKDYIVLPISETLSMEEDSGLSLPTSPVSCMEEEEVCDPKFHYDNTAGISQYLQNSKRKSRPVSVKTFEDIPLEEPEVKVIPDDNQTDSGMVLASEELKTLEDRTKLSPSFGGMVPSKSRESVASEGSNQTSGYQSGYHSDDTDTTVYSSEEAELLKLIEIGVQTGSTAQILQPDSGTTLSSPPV

`O=C(Nc1ccc(Br)cc1)Nc1cccc(Oc2ncnc3[nH]ncc23)c1`: the half-inhibitory concentration (IC50) – broadly, the midpoint of a concentration-inhibition curve – was greater than 100 µM in test [1] and greater than 10 µM in the test on HeLa.

For `O=C(Cc1ccc(Br)cc1)Nc1cccc(Oc2ncnc3n[nH]cc23)c1`, the results for the IC50 (in test [1]; in the test on HeLa) were greater than 100 µM and greater than 10 µM, respectively.

For `COc1cccc(NC(=O)Nc2ccc(Oc3ncnc4n[nH]cc34)cc2)c1`, the concentration for half-maximal inhibition (IC50) in test [1] was 82 µM; in the test with HeLa it was greater than 10 µM.

For the compound `O=C(Nc1ccc(Oc2ncnc3[nH]ncc23)cc1)Nc1ccc(C(F)(F)F)cc1`, the concentration for half-maximal inhibition (IC50) in test [1] is 1.2 µM; in test [3] it was 0.032 µM; in the test on HeLa, greater than 10 µM; in test [4], 0.038 µM. In addition, the equilibrium dissociation constant (Kd) (as a rule, the free concentration of one partner at which half of the binding sites on the other are occupied at equilibrium, for simple one-to-one binding) in test [2] was 0.91 µM.

Turning to `O=C(Nc1ccc(Oc2ncnc3n[nH]cc23)cc1)NC1CCCCC1`, the 50% inhibitory concentration (IC50) was greater than 100 µM in test [1] and greater than 10 µM in the test with HeLa.

For the compound `CC(NC(=O)Nc1ccc(Oc2ncnc3n[nH]cc23)cc1)c1ccccc1` (stereo not given), the IC50 was greater than 98.2 µM in test [1] and greater than 10 µM in the test with HeLa.

As for `O=C(Nc1ccc(Br)cc1)Nc1ccc(Oc2ncnc3[nH]ncc23)cc1`, the IC50 in test [1] was 74.7 µM; with HeLa it was greater than 10 µM.

For `O=C(Nc1cccc(Oc2ncnc3n[nH]cc23)c1)c1ccc(C(F)(F)F)cc1`, the half-inhibitory concentration (IC50) in test [1] is greater than 100 µM; in the test with HeLa it was greater than 10 µM.

As to `O=C(Nc1ccc(Oc2ncnc3n[nH]cc23)cc1)Nc1cccc(OC(F)(F)F)c1`, the IC50 was 17.8 µM in test [1] and greater than 10 µM with HeLa.

For the compound `O=C(Nc1ccc(Oc2ncnc3[nH]ncc23)cc1)Nc1cccc(F)c1`, the IC50 in test [1] was 16.6 µM; in the test on HeLa, greater than 10 µM.

Turning to `O=C(Nc1ccc(Oc2ncnc3[nH]ncc23)cc1)Nc1cccc(C(F)(F)F)c1`, the IC50 was 1.05 µM in test [1] and greater than 10 µM in the test with HeLa. The compound also displayed a Kd in test [2] of 0.0066 µM.

Regarding `O=C(Cc1ccc(Br)cc1)Nc1ccc(Oc2ncnc3n[nH]cc23)cc1`, the half-maximal inhibitory concentration (IC50) is 74.7 µM in test [1] and greater than 10 µM in the test with HeLa.

For the compound `CC(C)c1cccc(NC(=O)Nc2ccc(Oc3ncnc4n[nH]cc34)cc2)c1`, the IC50 was 7.73 µM in test [1] and greater than 10 µM in the test with HeLa.

Turning to `O=C(Nc1ccc(Oc2ncnc3n[nH]cc23)cc1)c1ccc(Br)cc1`, the IC50 in test [1] is 74.7 µM; in the test with HeLa, greater than 10 µM.

Regarding `O=C(Nc1ccc(Oc2ncnc3n[nH]cc23)cc1)Nc1cc(C(F)(F)F)cc(C(F)(F)F)c1`, the results for the IC50 (in test [1]; in the test on HeLa) were 5.18 µM and greater than 10 µM, respectively.

Consider `O=C(Nc1ccc(Br)cc1)Nc1ccc(Nc2ncnc3n[nH]cc23)cc1`, for which the IC50 was greater than 100 µM in test [1] and greater than 10 µM in the test on HeLa.

Consider `O=C(Nc1cccc(Oc2ncnc3[nH]ncc23)c1)c1ccc(Br)cc1`, for which the 50% inhibitory concentration (IC50) in test [1] is greater than 100 µM; in the test on HeLa, greater than 10 µM.

Turning to `O=C(Nc1ccc(Oc2ncnc3[nH]ncc23)cc1)Nc1ccc(C(F)(F)F)cc1Cl`, the values for the half-inhibitory concentration (IC50) (in test [1]; with HeLa) were 8.46 µM and greater than 10 µM, respectively.

With `CNC(=O)c1cc(Oc2ccc(NC(=O)Nc3ccc(Cl)c(C(F)(F)F)c3)cc2)ccn1` [SORAFENIB], the half-inhibitory concentration (IC50) in test [1] came out at 2.6 µM; in the test with HeLa, 4.16 µM.

Take `Cn1ncc2c(Oc3ccc(NC(=O)Nc4ccc(C(F)(F)F)cc4)cc3)ncnc21`: the values for the IC50 (in test [1]; in the test on HeLa) were greater than 100 µM and greater than 10 µM, respectively.

Regarding `COc1cccc(NC(=O)Nc2ccc(Oc3ncnc4c3cnn4C)cc2)c1`, the IC50 is greater than 100 µM in test [1] and greater than 10 µM in the test on HeLa.

On to `COc1cccc(NC(=O)Nc2ccc(Nc3ncnc4[nH]ncc34)cc2)c1`, for which the half-maximal inhibitory concentration (IC50) in test [1] was greater than 100 µM; in the test on HeLa, greater than 10 µM.

As for `O=C(Nc1ccc(Nc2ncnc3[nH]ncc23)cc1)Nc1ccc(C(F)(F)F)cc1`, the IC50 in test [1] is greater than 100 µM; in the test with HeLa, greater than 10 µM.

For the compound `Cc1cccc(NC(=O)Nc2ccc(Oc3ncnc4[nH]ncc34)cc2)c1C`, the IC50 in test [1] is 98.8 µM; in the test with HeLa, greater than 10 µM.

Take `O=C(Nc1ccc(Oc2ncnc3n[nH]cc23)cc1)Nc1cccnc1`: the IC50 in test [1] is greater than 100 µM; in the test with HeLa, greater than 10 µM.

As to `O=C(Nc1ccccc1)Nc1ccc(Oc2ncnc3n[nH]cc23)cc1`, the IC50 was 20.2 µM in test [1] and greater than 10 µM with HeLa.

Consider `O=C(Nc1ccc(Oc2ncnc3[nH]ncc23)cc1)Nc1ccc(N2CCOCC2)cc1`, for which the IC50 in test [1] is greater than 100 µM; in the test with HeLa, greater than 10 µM.

Regarding `O=C(Nc1ccc(F)cc1)Nc1ccc(Oc2ncnc3[nH]ncc23)cc1`, the concentration for half-maximal inhibition (IC50) is 89.4 µM in test [1] and greater than 10 µM with HeLa.

Consider `O=C(Cc1ccc(C(F)(F)F)cc1)Nc1cccc(Oc2ncnc3[nH]ncc23)c1`, for which the half-inhibitory concentration (IC50) in test [1] was greater than 100 µM; in the test on HeLa it was greater than 10 µM.

Take `CC(NC(=O)Nc1ccc(Nc2ncnc3[nH]ncc23)cc1)c1ccccc1` (stereo not given): the IC50 is greater than 100 µM in test [1] and greater than 10 µM in the test with HeLa.

For the compound `Cc1cccc(NC(=O)Nc2ccc(Nc3ncnc4n[nH]cc34)cc2)c1C`, the values for the IC50 (in test [1]; with HeLa) were greater than 100 µM and greater than 10 µM, respectively.

Turning to `O=C(Nc1ccc(C(F)(F)F)cc1)Nc1cccc(Oc2ncnc3[nH]ncc23)c1`, the IC50 in test [1] is greater than 100 µM; in the test with HeLa it was greater than 10 µM.

As to `O=C(NCC1CCCCC1)Nc1ccc(Oc2ncnc3[nH]ncc23)cc1`, the results for the 50% inhibitory concentration (IC50) (in test [1]; in the test on HeLa) were greater than 100 µM and greater than 10 µM, respectively.
